# Key:
# [1] = tested on: Lung; assay: Drug uptake in mouse lung at 50 mg/kg, po in 20% Kolliphor measured at 8 hrs post dose; assay type: ADME, organism-based; design: dose 50 mg/kg, route oral; settings: in vivo
# In short: (§1)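 Female Swiss Webster mice, 8 weeks old, given a single 50 mg/kg oral gavage dose in 20% HPβCD or 20% Kolliphor. Tissues taken from three mice at 2 and 8 h post dose. Homogenized by probe sonication in PBS (1:4 w/v), protein precipitated with acetonitrile, and compound measured by LC-MS/MS in μM.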
# [2] = tested on: C2C12; assay: Cytotoxicity against mouse C2C12 cells up to 10 uM; assay type: cell-based
# In short: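 Mouse C2C12 myoblasts infected with T. cruzi CA-I/72, then exposed at 24 h postinfection to compound at 10 μM down to 5 pM in 5-fold steps for 72 h at 37 °C. Cells fixed in paraformaldehyde, stained with DAPI and scored by automated imaging. Triplicate wells; uninfected and infected untreated wells as controls.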
# [3] = Drug uptake in mouse fat at 50 mg/kg, po in 20% Kolliphor measured at 8 hrs post dose; assay type: ADME, organism-based, Adipose tissue; design: dose 50 mg/kg, route oral; settings: in vivo; in short: as §1
# [4] = Drug uptake in mouse skeletal muscle at 50 mg/kg, po in 20% HP-beta-CD measured at 8 hrs post dose; assay type: ADME, organism-based, Muscle tissue; design: dose 50 mg/kg, route oral; settings: in vivo; in short: as §1
# [5] = tested on: Intestine; assay: Drug uptake in mouse intestine at 50 mg/kg, po in 20% Kolliphor measured at 8 hrs post dose; assay type: ADME, organism-based; design: dose 50 mg/kg, route oral; settings: in vivo; in short: as §1
# [6] = tested on: Liver; assay: Drug uptake in mouse liver at 50 mg/kg, po in 20% Kolliphor measured at 8 hrs post dose; assay type: ADME, organism-based; design: dose 50 mg/kg, route oral; settings: in vivo; in short: as §1
# [7] = Drug uptake in mouse fat at 50 mg/kg, po in 20% HP-beta-CD measured at 8 hrs post dose; assay type: ADME, organism-based, Adipose tissue; design: dose 50 mg/kg, route oral; settings: in vivo; in short: as §1
# [8] = tested on: Intestine; assay: Drug uptake in mouse intestine at 50 mg/kg, po in 20% HP-beta-CD measured at 8 hrs post dose; assay type: ADME, organism-based; design: dose 50 mg/kg, route oral; settings: in vivo; in short: as §1
# [9] = tested on: Liver; assay: Drug uptake in mouse liver at 50 mg/kg, po in 20% HP-beta-CD measured at 8 hrs post dose; assay type: ADME, organism-based; design: dose 50 mg/kg, route oral; settings: in vivo; in short: as §1
# [10] = tested on: Trypanosoma cruzi; assay: Antitrypanosomal activity against Trypanosoma cruzi Y luc infected in mouse assessed as inhibition of parasitemia at 25 mg/kg, po bid in 20% Kolliphor administered for 4 consecutive days starting on day 3 of infection measured on day 7 post infection relative to vehicle-treated control; assay type: functional
# In short: (§2)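 Female Swiss Webster mice, 8 weeks old, infected ip with 10^5 T. cruzi Y luc trypomastigotes. Only mice with detectable luminescence on day 3 were treated. Compound given by oral gavage bid for four days, as a suspension in 20% HPβCD or a solution in 20% Kolliphor, five mice per group. Vehicle group and benznidazole 50 mg/kg served as controls. On day 7, mice were injected ip with 150 mg/kg d-luciferin and imaged after 5 min under isoflurane. Percent inhibition calculated against untreated mice; two-tailed paired t test.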
# [11] = tested on: Liver microsome; assay: Half life in rat liver microsomes; assay type: ADME
# [12] = tested on: Liver microsome; assay: Half life in human liver microsomes; assay type: ADME
# [13] = tested on: Heart; assay: Drug uptake in mouse heart at 50 mg/kg, po in 20% Kolliphor measured at 8 hrs post dose; assay type: ADME, organism-based; design: dose 50 mg/kg, route oral; settings: in vivo; in short: as §1
# [14] = tested on: Lung; assay: Drug uptake in mouse lung at 50 mg/kg, po in 20% HP-beta-CD measured at 8 hrs post dose; assay type: ADME, organism-based; design: dose 50 mg/kg, route oral; settings: in vivo; in short: as §1
# [15] = tested on: Heart; assay: Drug uptake in mouse heart at 50 mg/kg, po in 20% HP-beta-CD measured at 8 hrs post dose; assay type: ADME, organism-based; design: dose 50 mg/kg, route oral; settings: in vivo; in short: as §1
# [16] = tested on: Liver; assay: Half life in mouse liver microsomes; assay type: ADME
# [17] = Drug uptake in mouse skeletal muscle at 50 mg/kg, po in 20% Kolliphor measured at 8 hrs post dose; assay type: ADME, organism-based, Muscle tissue; design: dose 50 mg/kg, route oral; settings: in vivo; in short: as §1
# [18] = tested on: Trypanosoma cruzi; assay: Antitrypanosomal activity against Trypanosoma cruzi Y luc infected in mouse assessed as inhibition of parasitemia at 40 mg/kg, ip bid in 60% DMSO administered for 4 consecutive days starting on day 3 of infection measured on day 7 post infection relative to vehicle-treated control
# [19] = tested on: Trypanosoma cruzi; assay: Antitrypanosomal activity against Trypanosoma cruzi Y luc infected in mouse assessed as inhibition of parasitemia at 50 mg/kg, po bid in 20% Kolliphor administered for 4 consecutive days starting on day 3 of infection measured on day 7 post infection relative to vehicle-treated control; assay type: functional; in short: as §2
# [20] = molecular target: Cytochrome P450 2C9 (Homo sapiens, UniProt P11712); assay: Inhibition of CYP2C9 in human liver microsomes at 1 uM; assay type: ADME
# Chain of Cytochrome P450 2C9 (P11712 whole entry): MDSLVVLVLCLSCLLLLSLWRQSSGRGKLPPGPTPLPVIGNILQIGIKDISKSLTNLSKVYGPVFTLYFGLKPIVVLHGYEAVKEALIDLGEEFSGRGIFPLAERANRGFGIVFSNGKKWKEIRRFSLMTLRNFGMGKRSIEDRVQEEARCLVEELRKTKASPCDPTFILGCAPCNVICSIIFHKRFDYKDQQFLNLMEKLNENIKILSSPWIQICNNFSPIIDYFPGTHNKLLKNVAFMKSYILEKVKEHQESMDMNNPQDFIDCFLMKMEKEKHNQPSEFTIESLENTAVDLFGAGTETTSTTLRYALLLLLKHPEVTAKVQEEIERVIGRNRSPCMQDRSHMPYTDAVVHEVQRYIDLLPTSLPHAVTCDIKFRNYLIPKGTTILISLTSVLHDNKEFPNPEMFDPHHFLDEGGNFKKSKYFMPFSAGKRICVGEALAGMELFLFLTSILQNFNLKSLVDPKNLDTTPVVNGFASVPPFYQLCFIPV
# [21] = tested on: Trypanosoma cruzi; assay: Antitrypanosomal activity against Trypanosoma cruzi amastigotes infected in mouse C2C12 cells after 72 hrs by DAPI staining method; assay type: functional, organism-based; settings: C2C12, 72 h
# [22] = molecular target: T1, Cytochrome P450 1A2 (Homo sapiens, UniProt P05177); assay: Inhibition of CYP1A2 in human liver microsomes at 1 uM; assay type: ADME
# T1 sequence (P05177 whole entry): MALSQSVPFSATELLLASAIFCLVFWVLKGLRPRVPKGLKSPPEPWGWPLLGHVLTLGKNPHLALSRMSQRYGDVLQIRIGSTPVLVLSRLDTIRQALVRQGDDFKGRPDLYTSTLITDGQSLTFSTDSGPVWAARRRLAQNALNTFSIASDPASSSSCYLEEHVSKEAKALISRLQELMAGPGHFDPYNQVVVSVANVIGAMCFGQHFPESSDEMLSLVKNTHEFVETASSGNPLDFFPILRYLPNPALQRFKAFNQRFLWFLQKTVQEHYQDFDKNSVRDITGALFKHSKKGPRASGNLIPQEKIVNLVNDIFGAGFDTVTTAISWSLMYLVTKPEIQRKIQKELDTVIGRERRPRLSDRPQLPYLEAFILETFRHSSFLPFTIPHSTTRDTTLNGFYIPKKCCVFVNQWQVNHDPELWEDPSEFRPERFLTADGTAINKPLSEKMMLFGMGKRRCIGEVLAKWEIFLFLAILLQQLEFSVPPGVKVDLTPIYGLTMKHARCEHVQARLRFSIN
# [23] = molecular target: Cytochrome P450 3A4 (Homo sapiens, UniProt P08684); assay: Inhibition of CYP3A4 in human liver microsomes at 1 uM; assay type: ADME
# Chain of Cytochrome P450 3A4 (P08684 whole entry): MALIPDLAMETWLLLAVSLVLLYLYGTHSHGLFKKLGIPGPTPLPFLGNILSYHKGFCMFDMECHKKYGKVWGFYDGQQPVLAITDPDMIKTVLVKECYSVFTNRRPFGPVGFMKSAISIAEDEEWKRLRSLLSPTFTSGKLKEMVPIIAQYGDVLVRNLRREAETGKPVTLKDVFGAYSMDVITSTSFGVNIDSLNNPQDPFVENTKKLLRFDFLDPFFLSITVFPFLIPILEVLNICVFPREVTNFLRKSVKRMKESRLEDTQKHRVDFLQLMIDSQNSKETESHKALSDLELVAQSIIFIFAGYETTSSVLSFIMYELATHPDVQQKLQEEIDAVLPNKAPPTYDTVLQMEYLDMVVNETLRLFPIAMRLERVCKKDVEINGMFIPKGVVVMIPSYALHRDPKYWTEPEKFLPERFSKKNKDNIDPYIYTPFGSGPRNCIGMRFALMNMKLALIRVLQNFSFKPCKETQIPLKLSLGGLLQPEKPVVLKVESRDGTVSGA
# [24] = molecular target: Sterol 14-alpha demethylase (Trypanosoma cruzi (strain CL Brener), UniProt Q7Z1V1); assay: Binding affinity to Trypanosoma cruzi CYP51 by UV-vis titration method; settings: read-out: Kd(app)
# Chain of Sterol 14-alpha demethylase (Q7Z1V1 whole entry): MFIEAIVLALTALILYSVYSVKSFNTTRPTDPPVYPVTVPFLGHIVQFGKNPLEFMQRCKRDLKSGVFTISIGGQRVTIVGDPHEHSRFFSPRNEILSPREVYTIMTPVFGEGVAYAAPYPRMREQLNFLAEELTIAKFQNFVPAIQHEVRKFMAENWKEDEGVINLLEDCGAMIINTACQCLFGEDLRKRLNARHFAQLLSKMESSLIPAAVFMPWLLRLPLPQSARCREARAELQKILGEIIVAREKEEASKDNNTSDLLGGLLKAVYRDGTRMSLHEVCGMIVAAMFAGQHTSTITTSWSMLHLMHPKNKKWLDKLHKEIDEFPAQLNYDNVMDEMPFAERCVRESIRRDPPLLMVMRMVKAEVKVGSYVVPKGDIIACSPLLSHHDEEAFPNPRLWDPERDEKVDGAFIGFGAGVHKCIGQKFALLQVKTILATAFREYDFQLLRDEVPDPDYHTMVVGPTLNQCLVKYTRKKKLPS
# [25] = molecular target: Cytochrome P450 2D6 (Homo sapiens, UniProt P10635); assay: Inhibition of CYP2D6 in human liver microsomes at 1 uM; assay type: ADME
# Chain of Cytochrome P450 2D6 (P10635 whole entry): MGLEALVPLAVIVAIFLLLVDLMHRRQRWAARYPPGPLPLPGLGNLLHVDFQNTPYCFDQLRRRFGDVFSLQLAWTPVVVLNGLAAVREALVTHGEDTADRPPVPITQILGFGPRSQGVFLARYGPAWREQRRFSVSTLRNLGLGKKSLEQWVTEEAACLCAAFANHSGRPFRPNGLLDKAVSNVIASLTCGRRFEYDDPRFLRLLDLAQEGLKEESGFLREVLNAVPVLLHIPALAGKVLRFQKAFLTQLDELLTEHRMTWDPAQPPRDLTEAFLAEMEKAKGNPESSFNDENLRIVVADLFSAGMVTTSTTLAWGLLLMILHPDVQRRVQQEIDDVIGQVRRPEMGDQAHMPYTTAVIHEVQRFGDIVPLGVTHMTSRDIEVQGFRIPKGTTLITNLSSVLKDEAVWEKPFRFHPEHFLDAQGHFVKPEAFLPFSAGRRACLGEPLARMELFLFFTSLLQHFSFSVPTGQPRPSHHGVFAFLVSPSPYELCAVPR
# [26] = AUClast in mouse at 50 mg/kg, po in 20% Kolliphor; assay type: ADME, organism-based; design: time 0 - last, dose 50 mg/kg, route oral; settings: plasma
# In short: (§3)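 Female Swiss Webster mice, 8 weeks old, given one oral gavage dose of 50 mg/kg as a 10 mg/mL preparation in the named vehicle (20% HPβCD suspension or 20% Kolliphor). Plasma sampled at about 0.25, 0.5, 1, 2, 4, 6, 8, 12 and 24 h, n = 3 per time point. Protein precipitated with 5 volumes acetonitrile, filtered, then LC-MS/MS. Values are averages of three mice.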
# [27] = Tmax in mouse at 50 mg/kg, po in 20% Kolliphor; assay type: ADME, organism-based; design: dose 50 mg/kg, route oral; settings: in vivo; in short: as §3
# [28] = Clearance in mouse at 50 mg/kg, po in 20% Kolliphor; assay type: ADME, organism-based; design: dose 50 mg/kg, route oral; settings: in vivo; in short: as §3
# [29] = Half life in mouse at 50 mg/kg, po in 20% Kolliphor; assay type: ADME, organism-based; design: dose 50 mg/kg, route oral; settings: in vivo; in short: as §3
# [30] = Cmax in mouse at 50 mg/kg, po in 20% Kolliphor; assay type: ADME, organism-based; design: dose 50 mg/kg, route oral; settings: in vivo; in short: as §3
SMILES,Drug uptake [1],Drug uptake [3],Drug uptake [4],Drug uptake [5],Drug uptake [6],Drug uptake [7],Drug uptake [8],Drug uptake [9],t1/2 [11],t1/2 [12],Drug uptake [13],Drug uptake [14],Drug uptake [15],t1/2 [16],Drug uptake [17],Activity [2],inhibition in vivo at 25 mg/kg [10],inhibition in vivo at 40 mg/kg [18],inhibition in vivo at 50 mg/kg [19],other results
O=C(N[C@H](Cc1c[nH]c2ccccc12)C(=O)Nc1ccncc1)c1ccc(-c2ccc(OCc3ccc(F)cc3)c(F)c2)cc1F,Active,Active,Active,Active,Active,Active,Active,Active,39 min,15 min,Active,Active,Active,67 min,Active,Non-toxic,75.6%,96.9%,,
CC(=O)N1CCN(c2ccc(C(=O)N[C@H](Cc3c[nH]c4ccccc34)C(=O)Nc3ccncc3)c(F)c2)CC1,Active,Active,Active,Active,Active,Active,Active,Active,18 min,64 min,Active,Active,Active,13 min,Active,Non-toxic,,52%,,
O=C(N[C@H](Cc1c[nH]c2ccccc12)C(=O)Nc1ccncc1)c1ccc(N2CCN(c3cccc(Cl)c3)CC2)cc1F,Active,Active,Active,Active,Active,Active,Active,Active,21 min,,Active,Active,Active,33 min,Active,Non-toxic,73.6%,,97.6%,
O=C(N[C@H](Cc1c[nH]c2ccccc12)C(=O)Nc1ccncc1)c1ccc(-c2cc(F)ccc2F)cc1F,Active,Active,Active,Active,Active,Active,Active,Active,,,Active,Active,Active,,Active,Non-toxic,72.2%,35.4%,,

# Second part, led by results:
Drug uptake [1],Drug uptake [3],Drug uptake [4],Drug uptake [5],Drug uptake [6],Drug uptake [7],Drug uptake [8],Drug uptake [9],t1/2 [11],t1/2 [12],Drug uptake [13],Drug uptake [14],Drug uptake [15],t1/2 [16],Drug uptake [17],SMILES,Activity [2],inhibition in vivo at 25 mg/kg [10],inhibition in vivo at 40 mg/kg [18],inhibition in vivo at 50 mg/kg [19],other results
Active,Active,Active,Active,Active,Active,Active,Active,20 min,,Active,Active,Active,,Active,O=C(N[C@H](Cc1c[nH]c2ccccc12)C(=O)Nc1ccncc1)c1ccc(-c2cccc(F)c2)cc1F,Non-toxic,47.4%,51.6%,71.3%,
Active,Active,Active,Active,Active,Active,Active,Active,31 min,33 min,Active,Active,Active,51 min,Active,O=C(N[C@H](Cc1c[nH]c2ccccc12)C(=O)Nc1ccncc1)c1ccc(-c2cccc(C(F)(F)F)c2)cc1F,Non-toxic,74.7%,98.5%,99.2%,inhibition (INH) [20]: 92%; EC50 [21]: 39 nM; inhibition (INH) [22]: -16%; inhibition (INH) [23]: 7%; Kd [24]: 80 nM; inhibition (INH) [25]: 14%
Active,Active,Active,Active,Active,Active,Active,Active,,,Active,Active,Active,,Active,O=C(N[C@H](Cc1c[nH]c2ccccc12)C(=O)Nc1ccncc1)c1ccc(-c2ccc(F)c(F)c2)cc1F,Non-toxic,41.5%,83.6%,78.5%,AUC(0-t) [26]: 32.5 µM·h; Tmax [27]: 120 min; CL/F [28]: 53.8 mL/min/kg; half-life [29]: 197 min; Cmax [30]: 3.71 µM
